Molecular target: T1, Toll-like receptor 7 (Homo sapiens, UniProt Q9NYK1)
T1 sequence (Q9NYK1 whole entry): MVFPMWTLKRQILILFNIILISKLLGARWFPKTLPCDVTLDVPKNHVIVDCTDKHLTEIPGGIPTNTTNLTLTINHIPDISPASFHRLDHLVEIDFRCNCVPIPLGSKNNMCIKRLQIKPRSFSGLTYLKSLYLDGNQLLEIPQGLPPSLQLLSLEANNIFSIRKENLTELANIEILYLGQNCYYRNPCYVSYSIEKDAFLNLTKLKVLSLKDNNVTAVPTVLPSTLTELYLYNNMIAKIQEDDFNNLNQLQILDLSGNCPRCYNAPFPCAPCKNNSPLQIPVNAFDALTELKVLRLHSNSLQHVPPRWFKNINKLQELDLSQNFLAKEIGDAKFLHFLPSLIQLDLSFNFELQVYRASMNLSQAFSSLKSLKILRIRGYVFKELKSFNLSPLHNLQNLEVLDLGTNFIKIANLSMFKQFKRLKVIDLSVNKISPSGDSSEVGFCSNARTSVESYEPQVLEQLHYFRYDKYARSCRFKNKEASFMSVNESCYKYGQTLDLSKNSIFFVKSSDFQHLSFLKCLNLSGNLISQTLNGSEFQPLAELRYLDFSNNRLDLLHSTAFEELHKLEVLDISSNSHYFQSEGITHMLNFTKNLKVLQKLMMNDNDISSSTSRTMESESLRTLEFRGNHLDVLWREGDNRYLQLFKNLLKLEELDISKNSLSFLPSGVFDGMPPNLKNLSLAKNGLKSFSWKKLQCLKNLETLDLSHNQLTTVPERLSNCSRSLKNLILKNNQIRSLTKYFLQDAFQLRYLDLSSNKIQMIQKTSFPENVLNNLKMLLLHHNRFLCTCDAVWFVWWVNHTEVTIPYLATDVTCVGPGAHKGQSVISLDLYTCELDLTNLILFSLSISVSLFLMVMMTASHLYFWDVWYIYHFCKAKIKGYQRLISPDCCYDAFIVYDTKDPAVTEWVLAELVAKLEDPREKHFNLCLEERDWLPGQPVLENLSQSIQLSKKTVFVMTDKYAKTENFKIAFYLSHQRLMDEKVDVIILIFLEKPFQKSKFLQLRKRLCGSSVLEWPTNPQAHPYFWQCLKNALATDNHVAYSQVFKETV
Assay: Antagonist activity at human TLR7 expressed in HEK293 cells assessed as inhibition of R848-induced NF-kappaB activation-mediated SEAP production after 24 hrs by Quanti-blue-based assay
Summary of the method: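 HEK293 cells stably carrying a human TLR plus an NF-κB-driven SEAP reporter, seeded 5×10^4/well for 24 h at 37 °C, then stimulated: Pam3CSK4 100 µg/mL (TLR1/2), Pam2CSK4 100 µg/mL, poly I:C 5 µg/mL (TLR3), LPS 20 ng/mL (TLR4), flagellin 100 ng/mL (TLR5), R848 1 µg/mL (TLR7, TLR8), CpG-ODN2006 1 µg/mL (TLR9). After 24 h with compound, supernatant mixed with QUANTI-Blue, 1 h 37 °C, OD 620 nm.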

IC50 | Compound
0.99 µM | O=C(NNC(=O)c1csc(-c2ccc(C(F)(F)F)cc2)n1)c1ccccn1
27 µM | Nc1nccnc1C(=O)NNC(=O)c1ccc(OC(F)(F)F)cc1
17 µM | O=C(NNC(=O)c1ccccn1)c1ccc(Br)cc1
0.26 µM | O=C(NNC(=O)c1csc(-c2ccc(Cl)cc2Cl)n1)c1ccccn1
14.2 µM | O=C(NNC(=O)c1ncccc1O)c1cccc(C(F)(F)F)c1
24.7 µM | O=C(NNC(=O)c1ccccn1)c1ccc(Cl)cc1
27.8 µM | O=C(NNC(=O)c1ncccc1O)c1ccc(Cl)cc1
44.8 µM | Cc1nc(C(=O)NNC(=O)c2ccc(Cl)cc2)cs1
14 µM | CC(C)c1nc(C(=O)NNC(=O)c2ccccn2)cs1
4.4 µM | O=C(NNC(=O)c1csc(-c2ccc(F)cc2)n1)c1ccccn1
2.1 µM | O=C(NNC(=O)c1csc(-c2ccc(Cl)cc2)n1)c1ccccn1
3.9 µM | COc1ccc(-c2nc(C(=O)NNC(=O)c3ccccn3)cs2)cc1OC
0.5 µM | O=C(NNC(=O)c1csc(-c2cccc(Cl)c2Cl)n1)c1ccccn1
1.02 µM | O=C(NNC(=O)c1csc(-c2cccc(C(F)(F)F)c2)n1)c1ccccn1
17.3 µM | O=C(NNC(=O)c1ncccc1O)c1ccc(Br)cc1
23.2 µM | O=C(NNC(=O)c1csc(-c2cccnc2)n1)c1ccccn1
2.4 µM | CCc1ccc(-c2nc(C(=O)NNC(=O)c3ccccn3)cs2)cc1
13.4 µM | O=C(NNC(=O)c1ncccc1O)c1ccc(C(F)(F)F)cc1
60 µM | Cc1nc(C(=O)NNC(=O)c2cccc(Cl)c2)cs1
5.8 µM | O=C(NNC(=O)c1csc(-c2ccccc2)n1)c1ccccn1

Second part, the molecule before the results:

Compound | IC50
O=C(NNC(=O)c1csc(-c2cccc(Br)c2)n1)c1ccccn1 | 0.9 µM
CN(C)c1ccc(-c2nc(C(=O)NNC(=O)c3ccccn3)cs2)cc1 | 1.9 µM
Nc1nccnc1C(=O)NNC(=O)c1ccc(C(F)(F)F)cc1 | 25 µM
Nc1cccnc1C(=O)NNC(=O)c1cccc(C(F)(F)F)c1 | 16 µM
O=C(NNC(=O)c1ccccn1)c1ccc(C(F)(F)F)cc1 | 17 µM
O=C(NNC(=O)c1ncccc1O)c1ccc(OC(F)(F)F)cc1 | 7.9 µM
Cc1nc(C(=O)NNC(=O)c2ccccn2)cs1 | 30 µM
Cc1ccc(-c2nc(C(=O)NNC(=O)c3ccccn3)cs2)cc1 | 1.83 µM
COc1ccc(-c2nc(C(=O)NNC(=O)c3ccccn3)cs2)cc1 | 3.09 µM
O=C(NNC(=O)c1csc(-c2cc(Cl)cc(Cl)c2)n1)c1ccccn1 | 0.44 µM
O=C(NNC(=O)c1csc(-c2cccc(F)c2)n1)c1ccccn1 | 2.6 µM
O=C(NNC(=O)c1csc(-c2cccc(Cl)c2)n1)c1ccccn1 | 1 µM
Nc1nccnc1C(=O)NNC(=O)c1cccc(C(F)(F)F)c1 | 38 µM
O=C(NNC(=O)c1ccccn1)c1cccc(C(F)(F)F)c1 | 15 µM
O=C(NNC(=O)c1ccccn1)c1ccc(OC(F)(F)F)cc1 | 22 µM
